Source: PubChem BioAssay
Only some compounds are listed: those with a hit (about 1.5% of all), similar ones and a draw of the others.
APJ antag – APJ receptor antagonism; CHO-K1 APJ beta-arrestin complementation, luminescence; P35414; inhibition, % at 20 µM; 330,000 compounds, 0.32% hits;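 active means inhibition above about 40% at 20 µM, limit read from the data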;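 further: cells challenged with 10 nM apelin-13 agonist together with compound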
CCR6 antagonist – CCR6 (human) receptor antagonism | inhibition, % at 20 µM | AID 493098 | CHO-K1 CCR6 PathHunter beta-arrestin, luminescence, CCL20-stimulated | 340,000 compounds, 0.49% hits | P51684;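 active means compounds whose inhibition of the agonist-driven luminescence signal at 20 µM reaches about 50%, limit read from the data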;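 further: cells stimulated with CCL20 at 14 nM final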
APJ agonist – APJ receptor agonism. activation, % at 20 µM. 330,000 compounds, 0.11% hits. CHO-K1 APJ PathHunter beta-arrestin, luminescence; 0% DMSO wells, 100% apelin. P35414;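 active means activation more than six SD over the plate average, tested at 20 µM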
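system = engineered CHO-K1 APJ arrestin reporter cells | input = 1000 cells per well | timing = overnight seeding, 90 min compound at 25 °C, 1 h detection | measured by = enzyme-fragment complementation luminescence | read-out = beta-arrestin recruitment to APJ as agonist activity, luminescent signal | control set = negative DMSO alone, positive Apelin-13 at 10 nM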
EBI2 block – blocks human EBI2 receptor beta-arrestin signaling. P32249. inhibition, % at 5 µM. 360,000 compounds, 0.81% hits. AID 651636. EBI2 beta-arrestin recruitment, luminescence, 7a,25-OHC stimulated; in the data active means inhibition above about 38%;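 further: enzyme fragment complementation signal reports receptor beta-arrestin coupling in cells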
Target sequence (P32249 whole entry, looked up, the tested form may be a part): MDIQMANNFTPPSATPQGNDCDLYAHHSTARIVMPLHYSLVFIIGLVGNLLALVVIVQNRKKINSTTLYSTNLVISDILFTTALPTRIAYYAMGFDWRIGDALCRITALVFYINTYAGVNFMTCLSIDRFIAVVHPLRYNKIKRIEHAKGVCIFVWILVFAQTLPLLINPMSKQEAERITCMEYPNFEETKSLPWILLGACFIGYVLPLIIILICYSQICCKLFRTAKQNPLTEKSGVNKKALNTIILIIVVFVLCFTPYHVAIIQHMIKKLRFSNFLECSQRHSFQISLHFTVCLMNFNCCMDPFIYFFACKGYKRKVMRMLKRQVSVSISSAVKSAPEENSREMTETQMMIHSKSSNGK
CXCR6 block – inhibitors of human CXCR6 receptor. O00574. CHO-K1 PathHunter CXCR6 beta-arrestin, luminescence. inhibition, % at 20 µM. 360,000 compounds, 0.36% hits. AID 602244; in the data active means inhibition above about 34%, passing the limit was not always enough;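 further: antagonist mode with CXCL16 agonist at 10 nM final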
EBI2 antag conf – confirmation of human EBI2 receptor antagonists | shares compounds with EBI2 block | EBI2 beta-arrestin luminescence, 7a,25-OHC antagonism | inhibition, % at 5 µM | 2,400 compounds, 29% hits | AID 651997;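 active means inhibition of at least 50%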
EBI2 agonist – activates EBI2, counter-screen for EBI2 antagonists. shares compounds with EBI2 block. EBI2-expressing cells, agonist mode, luminescence, 60 min; 0% vehicle, 100% 7α,25-dihydroxycholesterol control. activation, % at 5 µM. 2,400 tested, under 10 active. AID 652000;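 active means activation of at least 50%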
bGal counter – counter-screen for EBI2 antagonists: E. coli beta-galactosidase inhibition; shares compounds with EBI2 block; purified beta-galactosidase, luminescent Galacton Star, 15 min; inhibition, % at 5 µM; 2,400 compounds, 1% hits;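 active means replicate-average signal at least 3 plate SD below neutral wells, shown as high inhibition, flagging enzyme-inhibiting false positives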;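 further: higher means stronger loss of beta-gal luminescence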
Hits are given with their value; – = inactive; · = no result shown.

SMILES	APJ antag	CCR6 antagonist	APJ agonist	EBI2 block	CXCR6 block	EBI2 antag conf	EBI2 agonist	bGal counter
Cc1cc(N/N=C/c2ccc(O)cc2O)nc(-c2ccccc2O)n1	·	–	·	–	–	·	·	·
CCOc1cc(OCC)cc(C(=O)N2CCC[C@H]2C(=O)N2CCC[C@H]2C(=O)N(C)Cc2ccccc2)c1	·	·	·	–	–	·	·	·
Cc1ccc(C)c(N2CCN(C(=O)c3cc4sccc4n3C)CC2)c1	–	–	–	74	–	–	–	–
CCCC1NC(=O)c2cc3ccccc3cc2-n2c1nc1cc(F)ccc1c2=O (configuration not stated)	·	·	·	–	–	·	·	·
O=C(NCC(c1ccco1)N1CCN(c2ccccc2F)CC1)c1cccs1 (configuration not stated)	–	–	–	–	–	·	·	·
Cc1ccc(C)c2nc3sc(C(=O)N4CCOCC4)c(N)c3cc12	–	–	–	–	–	·	·	·
COC(=O)[C@]12CCCCC=C1N(CCc1ccc(OC)c(OC)c1)C(=O)[C@H](CC(=O)NCc1cccs1)C2	·	·	·	–	·	·	·	·
CC(C)(C)OC(=O)NCc1ccc(CNC(=O)c2nc[nH]c2C(=O)NCc2ccc(CNC(=O)OC(C)(C)C)cc2)cc1	–	–	–	–	–	·	·	·
O=C(CSc1n[nH]c(=O)n1C1CC1)Nc1ccccc1	–	–	–	–	–	·	·	·
O=C(CCC1CCCC1)NNC(=O)COc1ccc(Br)cc1	–	–	–	79	–	–	–	–
COC(=O)/C=C1/SC(=Nc2ccc(C)cc2C)NC1=O	–	–	–	72	–	72	–	–
O=C(COc1ccccc1)N1CCN(c2nnc(-c3ccccc3)c3ccccc23)CC1	–	–	–	71	–	–	–	–
CCN(CC)CCSc1nnc2c3ccccc3n(Cc3ccccc3)c2n1	–	–	–	54	–	–	–	–
O=C(c1ccc(Cl)cc1)N1CCN(c2ccc(F)cc2)CC1	–	–	–	51	–	–	–	–
Cc1ccc(-c2csc3nc(C)n(N)c(=O)c23)o1	–	–	–	–	–	·	·	·
CC(C)CNC(=O)C1(C)CCCN1C(=O)C(C)(C)Oc1ccc(Cl)cc1 (configuration not stated)	·	·	·	–	–	·	·	·
O=C(Cc1ccccc1)Nc1cccc(-c2nnc(-c3ccco3)o2)c1	–	–	–	–	–	·	·	·
Cc1ccc(N2CCN(C(CCc3ccccc3)C(=O)Nc3c(C)cccc3C)CC2)cc1 (configuration not stated)	·	·	·	–	·	·	·	·
O=C(COC(=O)Cc1c(Cl)cccc1Cl)Nc1ccccc1-c1ccccc1	–	–	–	–	–	·	·	·
O=c1[nH]c(CN2CCN(S(=O)(=O)/C=C/c3ccccc3)CC2)nc2cc(Cl)ccc12	–	–	–	70.7	–	–	–	–
O=C1NC[C@H](CCCCN2C[C@H](Cc3ccc(O)cc3)N(CC3CCCCC3)C(=O)C2=O)N(CC2CCCCC2)C1=O	·	·	·	–	–	·	·	·
CC(C)c1ccc(S(=O)(=O)N2CCN(C(=O)c3cc(-c4ccccc4)n[nH]3)CC2)cc1	–	–	–	75	–	–	–	–
CC(=O)Nc1cc(-c2ccccc2N(C)C)cn2c(-c3ccc(S(C)(=O)=O)cc3)cnc12	·	·	·	–	–	·	·	·
CC1CC(=O)Nc2ccccc2N1C(=O)CSc1ccc2ccccc2n1 (configuration not stated)	–	–	–	–	–	·	·	·
Cc1ccc(OCCNC(=O)c2ccc(C)cc2)cc1	–	–	–	40.1	–	–	–	–
SMILES	APJ antag	CCR6 antagonist	APJ agonist	EBI2 block	CXCR6 block	EBI2 antag conf	EBI2 agonist	bGal counter
O=C(Nc1cccc(-c2nnc(-c3ccco3)o2)c1)C(c1ccccc1)c1ccccc1	–	–	–	77	–	–	–	–
CCOC(=O)C1CCN(C(=O)c2cc3c(s2)-c2ccccc2OC3)CC1	–	–	–	79	–	74	–	–
O=C(Cc1ccc(Cl)cc1)Nc1cccc(-c2nnc(-c3ccco3)o2)c1	–	–	–	71	–	–	–	–
Cc1occc1-c1nnc(SCC(=O)NCCc2ccccc2)n1Cc1ccccc1	–	–	–	89.9	–	78.1	–	–
CC(C)CC1NC(=O)c2cccnc2-n2c1nc1cc(F)ccc1c2=O (configuration not stated)	·	·	·	–	–	·	·	·
Cc1cccc(N2CCN(C(C(=O)NCc3ccccc3)c3ccc(F)cc3)CC2)c1C (configuration not stated)	·	·	·	–	·	·	·	·
O=C(CSc1ccc(Br)cc1)Nc1ccccc1Oc1ccccc1	–	–	–	54	–	–	–	–
CCOC(=O)C1CCN(Cc2ccccc2C(F)(F)F)CC1	–	–	–	–	–	·	·	·
COc1ccc(C2=CC(=O)C[C@H](c3ccc(OC)cc3)C2)cc1	–	–	–	53.8	–	–	–	–
CC(O)(c1ccc(F)c(F)c1)c1nc(-c2cc3ccccc3o2)cs1 (configuration not stated)	·	·	·	–	–	·	·	·
Cc1ccc(/C=C/C(=O)N2CCN(S(=O)(=O)/C=C/c3ccccc3)CC2)o1	–	–	–	67	–	–	–	–
CN(C)S(=O)(=O)n1cc(/C=C(\NC(=O)c2ccccc2F)C(=O)N2CCOCC2)c2ccccc21	–	–	–	–	–	·	·	·
CCOC(=O)[C@]12CCC=C1N(Cc1cccc3ccccc13)C(=O)[C@H](CC(=O)N1CCN(C(=O)c3ccco3)CC1)C2	·	·	·	–	–	·	·	·
O=C1CCN(Cc2ccccc2)CCN1[C@H](CO)Cc1ccccc1	–	–	–	–	–	·	·	·
COc1ccc(N(CC(=O)Nc2cc(C)ccc2OC)S(=O)(=O)c2c(C)noc2C)cc1	–	–	–	42.5	–	–	–	–
COc1ccc(OCC(=O)N2CCN(C(=O)c3cccc4ccccc34)CC2)cc1	–	–	–	70	–	–	–	–
Cc1ccc(CNC(=O)c2ccc(N(C)S(=O)(=O)c3ccccc3)cc2)cc1	–	–	–	83	–	–	–	–
COc1ccc(OC)c(S(=O)(=O)N2CCN(CC(O)COc3ccccc3)CC2)c1 (configuration not stated)	–	–	–	46	–	–	–	–
COc1cc(CN2CCCCC2C(=O)Nc2ccc(Oc3ccccc3)nc2)ccc1O (configuration not stated)	–	–	–	87	–	50	–	–
COCCCn1c2nc3ccccc3nc2c2c(=O)n(Cc3ccc(Cl)cc3)cnc21	–	–	–	–	–	·	·	·
